An excerpt weighted towards active compounds, which were near 4.1% of everything screened.
KCC2 mod – KCC2 cotransporter modulators, thallium flux, primary screen, cell-based, HEK293 KCC2, FluoZin-2 fluorescence, MLSMR; B-score of Tl+ flux slope (higher = more flux/activation; lower = inhibition) at 10 µM; AID 1456, 2008; KCC2 cells, thallium flux FluoZin-2 fluorescence; 190,000 compounds, 2.2% hits; Solute carrier family 12 member 5 (Homo sapiens), Q9H2X9;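 active = thallium flux slope and its plate-corrected score both differing from the plate sample mean at a set confidence after two filtering rounds, in either direction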;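 also: slope of fluorescence scaled to starting intensity during 10 to 20 s after thallium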
Dynein transport – inhibitors of GR-EGFP nuclear translocation, primary screen, dynein cargo transport inhibitor project, imaging, high-content, 3617.4 mouse cells. test concentration mostly 20 µM; stimulated with dexamethasone, 1 µM; hits give low values. z-score, hits read low. 220,000 compounds, 0.47% hits. AID 1381, 2008;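 active = plate z-score of nuclear minus cytoplasmic receptor signal below a set negative limit, without overly bright fluorescence or cell loss, cut at about -3.5 in these data, passing the limit was not always enough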;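 also: z-score of nuclear minus cytoplasmic ring GR-EGFP intensity difference per well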
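Buffer or medium: tet-free, stripped-serum medium; Also added: dexamethasone, 1.0 µM final; Technique: high-content fluorescence imaging after fixation; Times: 48 h induction, 1 h compound, 30 min dex at 37 °C; Read-out: per-cell GR-EGFP intensity, nucleus versus surrounding cytoplasmic ring, well-averaged.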
ROMK mod – ROMK potassium channel modulators, primary screen, cell-based, thallium flux, MLSMR library. ATP-sensitive inward rectifier potassium channel 1 (Homo sapiens), P48048. Tet-inducible ROMK, thallium flux fluorescence; actives lie on both sides. B-score at 10 µM. 130,000 compounds, 2% hits. AID 1918, 2009;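 active = signal ratio slope over the read window, or its plate-corrected B-score, at least 3 SD from the plate mean, either direction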;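 also: B-score of the F/F0 ratio slope over 7 to 12 s after thallium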
Target sequence (P48048 whole entry, looked up): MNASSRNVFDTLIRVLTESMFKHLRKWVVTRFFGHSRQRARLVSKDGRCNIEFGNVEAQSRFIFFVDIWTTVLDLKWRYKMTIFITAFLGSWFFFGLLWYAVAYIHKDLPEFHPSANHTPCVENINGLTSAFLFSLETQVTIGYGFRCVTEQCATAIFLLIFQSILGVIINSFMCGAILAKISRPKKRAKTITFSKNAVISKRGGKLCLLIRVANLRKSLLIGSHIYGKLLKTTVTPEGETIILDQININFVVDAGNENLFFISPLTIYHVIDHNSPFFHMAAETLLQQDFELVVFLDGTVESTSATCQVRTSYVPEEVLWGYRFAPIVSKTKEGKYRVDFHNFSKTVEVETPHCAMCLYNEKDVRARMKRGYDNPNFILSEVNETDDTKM
DTT redox prof – compounds producing H2O2 with reducing agent – biochemical, NIH compound library profiling, artefact control for MLSCN library redox annotation, primary screen; DTT-dependent redox cycling H2O2, phenol red/HRP absorbance; 100% = 100 µM peroxide control, 0% = buffer; activation, % at 10 µM; 200,000 compounds, 0.03% hits; AID 878, 2007;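 active = activation of at least 50% relative to the plate's high and low controls in the primary single-dose screen; inactive = activation below 50%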;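 also: compound incubated with DTT at 0.8 mM final as the reducing agent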
Autophagy mod – autophagy modulators in MEF cells, primary screen, imaging, high-content, MEF GFP-LC3 | MEF GFP-LC3 puncta imaging; test concentration mostly 10 µM | calls only at 10 µM (by protocol) | AID 463193, 2010 | 190,000 compounds, 0.98% hits;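 active = percentage of spot-positive cells more than 3 SD above its plate mean, without a fluorescence outlier flag or 80% toxicity; inconclusive = no clear call, values can overlap the other calls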;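 also: spot-positive cell cutoff set from DMSO-treated cells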
KCC2 sec1 – KCC2 modulators in sodium-free buffer, confirmation, cell-based, HEK293 KCC2, thallium flux, secondary assay; shares compounds with KCC2 mod; FluoZin2 fluorescence; hits give high values; normalised thallium flux (F/F0 slope) at 10 µM; 3,700 compounds, 15% hits;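 active = thallium flux slope above the same plate's solvent-only control mean plus 3 SD; inconclusive = the two replicate wells disagree; inactive = no significant difference from solvent-only control wells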
KCC2 bumet counter – thallium flux persisting under bumetanide in KCC2 cells, confirmation, counter-screen for KCC2 modulator project, cell-based, HEK293 KCC2, FluoZin2, secondary assay 3; shares compounds with KCC2 mod; HEK293-KCC2 + bumetanide/ouabain; hits give high values; normalized thallium flux at 10 µM; 3,700 compounds, 49% hits;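 active = thallium entry rate above the same plate's blocked-transporter control wells by more than 3 SD; inconclusive = the two repeat wells disagree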;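 also: raw slope of fluorescence over initial fluorescence between 10 and 20 s after thallium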
KCC2 secondary2 – KCC2 modulators without ouabain present, confirmation, cell-based, HEK293 KCC2, thallium flux, FluoZin2, secondary assay 2 | shares compounds with KCC2 mod | thallium flux FluoZin2 fluorescence; actives lie on both sides; F/F0 rise rate, 10–20 s post-thallium | normalized thallium flux at 10 µM | 3,700 compounds, 23% hits;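 active = thallium flux slope more than 3 SD above or below the plate's solvent-only control mean, mostly below; inconclusive = the two repeat wells disagreed; inactive = no significant shift from solvent-only controls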;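 also: raw slope with 0.1% DMSO as baseline and bumetanide as block control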
HEK293 Tl flux – thallium flux modulation in parental HEK cells, confirmation, counter-screen for KCC2 modulator project, cell-based, counterscreen 1; shares compounds with KCC2 mod; HEK293 parental cells, thallium flux FluoZin2, ouabain; baseline-ratio fluorescence slope, 10–20 s after thallium; thallium flux rate (normalised fluorescence) at 10 µM; 3,700 compounds, 46% hits; AID 1716, 2009;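 active = thallium flux rate significantly above the same plate's solvent-only control wells, beyond their mean plus 3 SD; inconclusive = the two replicate wells gave conflicting results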
KCC2 ouabain – KCC2 inhibitors and activators, ouabain retest, confirmation, HEK-KCC2 cells; shares compounds with KCC2 mod; HEK293-KCC2, thallium flux FluoZin2 fluorescence; bidirectional: low = inhibitor, high = activator; raw Tl+ flux slope (below DMSO = inhibition, above = activation) at 10 µM; 3,700 compounds, 48% hits; AID 1717, 2009;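 active = thallium flux slope beyond 3 SD from same-plate DMSO control mean in most replicates, usually higher, sometimes lower; inconclusive = repeat tests gave conflicting results; inactive = no significant difference from controls in most replicates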;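 also: slope of initial-normalized fluorescence between seconds 10 and 20 after thallium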
HEK counter2 – native HEK Tl+ uptake effects, second counter-screen – HEK cells, counterscreen 2, counter-screen for KCC2 modulator project, confirmation; shares compounds with KCC2 mod; HEK293 parental, thallium flux FluoZin-2 fluorescence slope; thallium flux slope at 10 µM; 3,700 compounds, 33% hits;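 active = thallium flux slope above the same plate's solvent-control mean plus 3 SD in both duplicate wells; inconclusive = duplicate wells that disagreed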;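 also: run without ouabain in cells lacking the KCC2 cotransporter; slope of fluorescence scaled to its starting value between 10 and 20 s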
Numbers without * were called inactive; i = inactive; ? = inconclusive; / = no result given; + = active, no number.

SMILES | KCC2 mod | Dynein transport | ROMK mod | DTT redox prof | Autophagy mod | KCC2 sec1 | KCC2 bumet counter | KCC2 secondary2 | HEK293 Tl flux | KCC2 ouabain | HEK counter2
CC1=CCCC(C)(C)C1/C=C/C(C)=N/NC(=O)c1ccncc1 (stereo unspecified) | 5.29* | -1.18 | -0.902 | 0.5 | i | ? | 0.0459* | 0.0317 | 0.0158* | ? | 0.0123*
C=C(C)CNC(=S)N/N=C(\C)c1cccc(NC(C)=O)c1 | 0.221 | 0.787 | / | -0.6 | i | / | / | / | / | / | /
Cc1cc(C)n(C(=O)Cn2nc([N+](=O)[O-])c(Br)c2C)n1 | 0.745 | -0.118 | 0.658 | -0.1 | i | / | / | / | / | / | /
CN(c1ccc(OCc2nnc(-c3ccccc3)o2)cc1)S(=O)(=O)c1ccccc1 | -4.17* | 0.566 | -1.2 | -2.2 | i | 0.0171 | ? | 0.0299 | 0.00573* | 0.0144 | 0.00927
COC(=O)C1(NC(=O)NC2CCCCC2)CCCCC1 | 3.23 | -0.512 | / | / | / | / | / | / | / | / | /
CCOc1ccc(NC(=S)NNC(=O)c2ccc(Br)cc2)cc1 | 23.9* | -1.17 | 1.5 | -0.9 | i | 0.0141* | 0.0554* | 0.039 | ? | 0.0461* | ?
O=C(CSc1nc(-c2ccc(F)cc2)nc2c1Cc1ccccc1O2)Nc1ccc(C(=O)O)cc1 | 3.32* | -0.376 | 0.809 | -3.0 | i | 0.00755 | 0.00741* | 0.0362 | 0.0125* | 0.0242* | 0.012*
COC(=O)c1ccc(Nc2cc(C)nc3ccc(C)cc23)cc1 | / | -0.341 | / | / | / | / | / | / | / | / | /
O=C(NNC(=S)Nc1ccc(Br)cc1)c1ccc(N2CCOCC2)c([N+](=O)[O-])c1 | -3.83* | 0.577 | 0.934 | 0.1 | i | 0.00931 | 0.00618 | 0.0306 | ? | 0.0158* | 0.0106
O=[N+]([O-])c1ccc(Sc2cccc3cccnc23)c([N+](=O)[O-])c1 | / | 1.48 | 1.49 | -0.1 | + | 0.0152* | 0.0525* | 0.0352 | ? | 0.0351* | 0.0129
COc1ccc(NC(=O)NCCCN2CCCCC2C)cc1 (stereo unspecified) | / | -0.379 | -0.024 | -0.4 | i | 0.00494 | 0.00499 | 0.029 | 0.00703 | 0.0186 | 0.0107
S=C(NCc1ccco1)Nc1ccc(Br)cc1Cl | 4.01* | -1.04 | -0.774 | 0.1 | i | 0.0174 | 0.0105* | 0.0306 | 0.00926* | 0.0178 | ?
COc1ccc(C)cc1N(C(=O)c1ccccc1)c1nc2ccccc2s1 | -0.163 | 0.341 | / | 0.3 | i | / | / | / | / | / | /
Cc1ccccc1OCCN(C#N)c1nc(N(C)C)nc(N(C)C)n1 | -1.24 | 0.575 | -0.00285 | 0.9 | i | / | / | / | / | / | /
COc1c(C(=O)Nc2ccc(Cc3ccncc3)cc2)ccc2ccccc12 | -2.93 | 0.444 | / | 0.1 | i | / | / | / | / | / | /
CCN(CC)C1=CC2=CC(=C(C#N)C#N)CCC2CC1 (stereo unspecified) | i | -2.72 | / | -0.2 | i | / | / | / | / | / | /
CCOc1ccc(CN2CCN(Cc3cccn3-c3nccs3)CC2CCO)cc1 (stereo unspecified) | 0.0694 | -0.232 | / | / | / | / | / | / | / | / | /
COc1ccccc1NC(=O)C(=O)/C=C(\O)c1ccccc1 | 72.6* | 0.615 | / | / | / | ? | 0.0876* | 0.0617* | 0.052* | 0.064* | 0.0415*
Cc1nc2nc(-c3ccc(Cl)cc3)cn2nc1C | / | 0.525 | -0.261 | 0.1 | i | 0.00858 | 0.00573 | 0.0311 | 0.00872 | 0.0186 | 0.0118
O=C(CCSCc1ccc(Cl)cc1)NC1CCCC1 | -0.389 | 0.194 | 0.904 | -0.3 | i | / | / | / | / | / | /
Cc1cccc(NC(=O)c2cnn(-c3ccc(F)cc3)c2C2CCNCC2)c1C | 0.235 | -0.542 | -2.09 | -0.3 | i | / | / | / | / | / | /
C=CCn1nc([N+](=O)[O-])nc1Sc1cccc2cccnc12 | 11.8* | -1.16 | 0.973 | -0.1 | i | 0.0146* | 0.0602* | 0.0303 | 0.0183* | 0.0363* | 0.0112*
O=c1oc2ccccc2c(Nc2cccc3ccccc23)c1[N+](=O)[O-] | -2.57* | 0.389 | / | -2.7 | i | 0.00773 | 0.00581 | 0.0318 | 0.00338 | 0.0159* | 0.0109
CC1CCC(NC(=O)Cn2c(=O)[nH]c3ccsc3c2=O)CC1 (stereo unspecified) | 1.79 | -0.638 | / | -1.5 | i | / | / | / | / | / | /
CCOc1ccc(CN(CCC#N)C(=S)NC(=O)c2ccccc2)cc1 | 29.6* | 0.031 | 1.85 | 0.8 | i | 0.0462* | 0.117* | 0.0436* | 0.0725* | 0.0935* | 0.0303*
CC(C)(C)OC(=O)N1CCCN(C(=O)Nc2ccc(C(F)(F)F)cc2)CC1 | -0.197 | 0.549 | -0.628 | / | / | / | / | / | / | / | /
Cc1ccc(S(=O)(=O)N2CCN(C(C)CC(=O)O)CC2)cc1 (stereo unspecified) | 0.364 | 0.827 | 0.0231 | 5.0 | i | / | / | / | / | / | /
O=C(/C=C/c1ccco1)N(c1ccccn1)c1ccccn1 | -0.0804 | 0.942 | 0.847 | 0.1 | i | / | / | / | / | / | /
S=c1nc(C2CCCCC2)n(-c2ccccc2)[nH]1 | 126* | 1.15 | / | 0.0 | i | 0.0546* | 0.139* | 0.0479* | 0.0782* | 0.112* | 0.0308*

Bioassay records: PubChem, several laboratories
